Data taken from ChEMBL document CHEMBL3124841, “Discovery of vinyl sulfones as a novel class of neuroprotective agents toward Parkinson's disease therapy” (J Med Chem, 2014).
Active and inactive are the calls of the source. The rule behind the calls is not given here.

Tests used:
[1] = molecular target: T1, Nuclear factor erythroid 2-related factor 2 (Mus musculus) (UniProt Q60795); test: Induction of Nrf2-dependent GCLM gene expression in mouse CATH.a cells at 2 uM after 6 hrs by RT-PCR analysis relative to control; format: cell-based
T1 sequence (whole entry): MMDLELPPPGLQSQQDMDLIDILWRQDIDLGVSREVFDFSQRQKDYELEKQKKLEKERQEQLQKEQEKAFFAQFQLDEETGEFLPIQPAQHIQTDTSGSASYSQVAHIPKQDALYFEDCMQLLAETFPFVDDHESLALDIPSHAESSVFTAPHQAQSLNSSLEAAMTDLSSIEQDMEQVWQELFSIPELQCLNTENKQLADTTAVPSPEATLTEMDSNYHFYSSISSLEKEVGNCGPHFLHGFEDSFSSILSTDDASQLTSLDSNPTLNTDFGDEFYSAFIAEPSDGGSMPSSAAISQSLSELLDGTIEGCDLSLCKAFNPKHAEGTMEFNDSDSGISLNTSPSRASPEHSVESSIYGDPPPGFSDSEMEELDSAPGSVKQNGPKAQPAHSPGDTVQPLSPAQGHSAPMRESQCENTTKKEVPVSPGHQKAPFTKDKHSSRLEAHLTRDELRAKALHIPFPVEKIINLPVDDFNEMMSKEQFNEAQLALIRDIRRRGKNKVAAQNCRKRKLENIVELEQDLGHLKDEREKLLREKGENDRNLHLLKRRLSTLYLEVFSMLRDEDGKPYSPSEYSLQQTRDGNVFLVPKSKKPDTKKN
Procedure, shortened: (§1)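 CATH.a cells grown in RPMI 1640 with 8% horse serum and 4% FBS, exposed to graded concentrations for 6 h. mRNA analysed by RT-PCR with gene-specific primers, products run on 1% agarose gel, band densitometry normalized to GAPDH. At least duplicate cultures; fold induction versus untreated control ± SEM.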

[2] = molecular target: T1, Nuclear factor erythroid 2-related factor 2 (Mus musculus); test: Induction of Nrf2-dependent HO1 gene expression in mouse CATH.a cells at 1 to 10 uM after 6 hrs by RT-PCR analysis relative to control; format: cell-based; procedure, shortened: as §1
[3] = molecular target: T1, Nuclear factor erythroid 2-related factor 2 (Mus musculus); test: Induction of Nrf2-dependent NQO1 protein expression in mouse CATH.a cells at 10 uM after 24 hrs by western blot analysis relative to control; format: cell-based
Procedure, shortened: (§2)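 Cells (CATH.a) exposed to graded concentrations for 24 h, lysed in RIPA buffer with protease inhibitors. Equal protein separated on 10% SDS gel, blotted; primary antibodies overnight at 4 °C, HRP secondary, chemiluminescence. Densitometry normalized to β-actin. At least duplicate cultures, fold of untreated control ± SEM.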

[4] = molecular target: T1, Nuclear factor erythroid 2-related factor 2 (Mus musculus); test: Induction of Nrf2 nuclear translocation in mouse CATH.a cells at 10 uM after 3 hrs by western blot analysis relative to control; format: cell-based
Procedure, shortened: (§3)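 Mouse DAergic CATH.a cells treated at various concentrations for 3 h. Nuclei isolated by hypotonic HEPES buffer/NP-40 lysis, then nuclear proteins extracted in 400 mM NaCl HEPES buffer. Nrf2 Western blot with lamin B as nuclear marker, chemiluminescent detection, densitometry. At least duplicate cultures, expressed as fold induction over untreated control ± SEM.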

[5] = molecular target: T1, Nuclear factor erythroid 2-related factor 2 (Mus musculus); test: Induction of Nrf2 nuclear translocation in mouse CATH.a cells after 3 hrs by western blot analysis; format: cell-based; procedure, shortened: as §3
[6] = molecular target: T1, Nuclear factor erythroid 2-related factor 2 (Mus musculus); test: Induction of Nrf2-dependent HO1 protein level in mouse BV-2 cells at 20 uM after 24 hrs by sandwich ELISA relative to control; format: cell-based
Procedure, shortened: (§4)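 Murine BV-2 microglia in DMEM/10% FBS, 2.0 × 10⁴ cells per well, treated at 20 μM for 24 h in triplicate. Lysates in NP-40 Tris buffer (pH 8.0) diluted tenfold; HO-1 measured by sandwich ELISA with HRP-streptavidin and Amplex Red fluorescence (ex 530/em 590 nm). Expressed as % of 0.04% DMSO vehicle control ± SEM; sulforaphane 5 μM as reference.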

[7] = molecular target: T1, Nuclear factor erythroid 2-related factor 2 (Mus musculus); test: Induction of Nrf2-dependent HO1 protein level in mouse BV-2 cells at 20 uM after 24 hrs by sandwich ELISA; format: cell-based; procedure, shortened: as §4
Mus musculus [8] = test: Effect on DAergic neurons in C57Bl/6 mouse SN at 10 mg/kg/day, po for 3 days by immunohistochemistry; format: ADME, organism-based; parameters: route oral; conditions: in vivo, 72 h
Procedure, shortened: (§5)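 Male C57Bl/6 mice (23−25 g, n = 10/group) dosed orally at 10 mg/kg/day for 3 days, vehicle N-methyl-2-pyrrolidone and 20% Tween 80 in saline. MPTP 4 × 20 mg/kg ip 2 h apart, starting 24 h after first oral dose. Perfusion-fixed 7 days after first MPTP; TH immunostaining, nigral cells counted and striatal fibers densitometered on five sections each, 80 μm apart. Expressed as % vehicle control ± SEM.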

Mus musculus [9] = test: (§6) Inhibition of motor deficits in MPTP-induced C57Bl/6 mouse parkinson's disease model assessed as time taken to climb down at 10 mg/kg/day, po for 3 days administered first dose at 24 hrs prior to first injection of 4X 20 mg/kg, ip MPTP challenge by vertical grid test (reference value: 22.4 +/-3.9 s); format: functional
Mus musculus [10] = test: as §6, with “turn around” for “climb down”, “12.4 +/-1.8” for “22.4 +/-3.9”; format: functional
Mus musculus [11] = test: Neuroprotective activity against MPTP-induced neurodegeneration in C57Bl/6 mouse parkinson's disease model assessed as increase in DAergic neurons in SN at 10 mg/kg/day, po for 3 days administered first dose at 24 hrs prior to first injection of 4X 20 mg/kg, ip MPTP challenge measured 7 days after first MPTP injection by immunohistochemistry; format: functional, organism-based; procedure, shortened: as §5
[12] = Cytotoxicity against mouse CATH.a cells assessed as cell viability at 0.1 to 2 uM after 72 hrs by ATP assay; format: cell-based
Procedure, shortened: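 CATH.a cells seeded at 2.4 × 10⁴ cells/well, exposed to the agent alone for 72 h. Viability read as cellular ATP by CellTiter-Glo luminescence (2 min lysis, 10 min room temperature, 1 min read). At least duplicate cultures, percent of untreated control ± SEM.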

[13] = molecular target: T1, Nuclear factor erythroid 2-related factor 2 (Mus musculus); test: Induction of Nrf2-dependent GCLM gene expression in mouse CATH.a cells at 0.1 uM after 6 hrs by RT-PCR analysis; format: cell-based; procedure, shortened: as §1
[14] = molecular target: T1, Nuclear factor erythroid 2-related factor 2 (Mus musculus); test: Induction of Nrf2-dependent HO1 protein expression in mouse CATH.a cells at 0.1 uM after 24 hrs by western blot analysis; format: cell-based; procedure, shortened: as §2
[15] = molecular target: T1, Nuclear factor erythroid 2-related factor 2 (Mus musculus); test: Induction of Nrf2-dependent HO1 gene expression in mouse CATH.a cells at 0.1 uM after 6 hrs by RT-PCR analysis; format: cell-based; procedure, shortened: as §1
[16] = molecular target: T1, Nuclear factor erythroid 2-related factor 2 (Mus musculus); test: Induction of Nrf2-dependent NQO1 protein expression in mouse CATH.a cells at 0.1 uM after 24 hrs by western blot analysis; format: cell-based; procedure, shortened: as §2
Mus musculus [17] = organism: Mus musculus; test: Neuroprotection against BH4-induced mouse CATH.a cell death assessed as cell viability at 0.1 uM treated for 20 hrs prior to BH4 challenge for 24 hrs by ATP assay; format: functional
Procedure, shortened: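 CATH.a cells (2.4 × 10⁴/well) pretreated with graded concentrations for 20 h, then challenged with 200 μM BH4 for a further 24 h. Viability as cellular ATP by CellTiter-Glo luminescence. At least duplicate cultures, percent of untreated control ± SEM, compared with BH4-treated cells.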

[18] = molecular target: T1, Nuclear factor erythroid 2-related factor 2 (Mus musculus); test: Induction of Nrf2-dependent GCLC gene expression in mouse CATH.a cells at 10 uM after 6 hrs by RT-PCR analysis relative to control; format: cell-based; procedure, shortened: as §1

- fold change (FC) [1]: 1.43
- fold change (FC) [2]: 3
- fold change (FC) [3]: 4.43
- fold change (FC) [4]: 3.5
- Activity [5]: Dose-dependent effect
- fold change (FC) [6]: 3.8
- Activity [7]: 382%
- Activity [13]: inactive
- Activity [14]: inactive
- Activity [15]: inactive
- Activity [16]: inactive
- fold change (FC) [18]: 2.64
SMILES: COc1ccccc1S(=O)(=O)/C=C/c1ccccc1Cl
- Activity (Mus musculus [8]): Non-toxic
- Time (Mus musculus [9]): 6.3 s
- Time (Mus musculus [10]): 4 s
- Activity (Mus musculus [11]): Active
- Activity [12]: Non-toxic
- Activity (Mus musculus [17]): Active
